Source: PubChem
Sampled rows, rich in hits. Any-hit rate of the full collection: about 3.9%.
NS3 helicase inh = HCV NS3 helicase inhibition; inhibition, % at 10.9 µM; NS3 helicase DNA unwinding, Cy5 molecular beacon fluorescence; actives 0.56% (n = 290,000); AID 1800;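 active = inhibition above the mean of all tested compounds plus 3 SD, set per campaign, cut at about 35% in these data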;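 also: 0% = DMSO wells and 100% = thioflavine S control wells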
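Assay system: hepatitis C virus NS3 helicase domain fragment enzyme. Also added: annealed dual-labelled DNA beacon duplex, ATP-started. Timing: 1 h reaction at 25 °C, ATP-initiated. Technique: Cy5 fluorescence at 0 and 60 min, beacon hairpin quenching. Evaluation: % inhibition of unwinding. Replication: one well per compound.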
HSF1 activator = increases HSF-1 driven luciferase reporter signal; activation, % at 9 µM; actives 1.7% (n = 300,000); AID 504408; NIH3T3-HGL HSF-1 luciferase reporter, MG132, 8 h; 100% = twice DMSO control signal;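 active = mean replicate activation of at least 50% with a set share of replicates each reaching 50%; inconclusive = only one of those two conditions met; inactive = mean below 50% and too few replicates reaching it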;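 also: 0% = median of the neutral control wells and 100% = twice that signal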
HSF1 inhib = HSF1 inhibition; AID 2098; NIH3T3-HGL HSE-luciferase, MG132-induced, luminescence 8 h; hits give low values; actives 0.77% (n = 300,000); activity change, negative = inhibition, % at 7.5 µM (by protocol);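 active = more than half of replicate wells show activity change below -50%, luminescence cut by over half; inconclusive = some wells, but at most half, below -50%; inactive = no replicate well below -50%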;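 also: luciferase reports HSF-1 transcriptional activity via heat shock element; 0% = median of DMSO wells and -100% = zero luminescence signal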
HSP90 refold inh = blocks HSP90-mediated luciferase refolding in reticulocyte lysate; Rabbit reticulocyte lysate, luciferase refolding luminescence, 3 h; inhibition, % at 5.6 µM; actives 0.91% (n = 290,000);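 active = inhibition above the screen-wide mean plus 3 SD, computed separately per campaign, cut at about 16% in these data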;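 also: 0% = DMSO wells and 100% = 60 µM geldanamycin wells; inhibitors lower the luminescence because luciferase stays unfolded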
HCV core dimer = HCV core protein dimerization inhibition; TR-FRET GST/Flag-core106 dimerization, 1536-well; inhibition, % at 5 µM; actives 0.33% (n = 300,000);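 active = inhibition above the mean of all tested compounds plus 3 SD, set per screening campaign, cut at about 45% in these data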
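Test system: GST/Flag-tagged HCV core106 proteins; Medium: KF-containing HEPES buffer, pH 7.45, DTT, CHAPS, BSA; Times: compound-protein-antibody incubation 4 h at 22.5 °C; Detection: TR-FRET 671 and 617 nm emission; Benchmarks: wells lacking GST-core106 and wells with excess unlabelled core106.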
DNA FID counter = displaces DNA intercalator in HCV helicase counter-screen | DNA fluorescent intercalator displacement, fluorescence | inhibition, % at 7.9 µM | actives 0.17% (n = 290,000) | AID 1845; in the data active = inhibition above about 37%;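 also: 0% = vehicle and 100% = reference compound; higher means more ethidium bromide displaced from hairpin DNA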
* marks the source's active call; other numbers are inactive results; ? = inconclusive; nt = no result given.

SMILES	NS3 helicase inh	HSF1 activator	HSF1 inhib	HSP90 refold inh	HCV core dimer	DNA FID counter
CC1CCN(S(=O)(=O)c2ccc(S(=O)(=O)NCc3ccccc3)cc2)CC1	-1.9	11.1	-1.0	-0.9	5.0	-2.0
Cc1ccccc1OCCN1C(=O)c2ccccc2C1=O	0.8	20.4	16.9	-3.0	-1.1	-6.2
O=C(O)C1Nc2c(Cl)cc(Cl)c(Cl)c2C2C=CCC12 (centres undefined)	57.3*	-9.2	9.2	-0.9	43.3	-8.9
COc1ccc(C2CCCN2C(=S)Nc2cccc(C)c2C)cc1OC (centres undefined)	-10.4	8.1	4.9	-4.9	-0.6	-22.4
Cc1ccc(-n2c(=O)c3sccc3n(Cc3cc(=O)n4cc(Cl)ccc4n3)c2=O)cc1F	8.4	-0.4	-8.7	-1.6	6.9	-0.2
O=C1CC(c2ccccc2)CC2=C1C=Nc1ccccc1N2 (centres undefined)	0.4	4.5	-4.1	-1.1	0.9	-15.7
Cc1nc([N+](=O)[O-])c(Br)n1CC(=O)c1ccc(Br)cc1	1.7	122.8*	97.9	-0.1	8.4	1.9
Cc1cccc(-n2nc3c(c2NC(=O)c2ccco2)CSC3)c1C	5.6	11.9	1.7	3.7	49.4*	-3.1
O=C(NNC(=O)c1cc2cc3ccccc3nc2s1)c1cccc(Cl)c1	1.8	17.4	-0.8	-1.9	57.5*	-2.5
O=C(CCCNC(=O)c1ccc(Cl)cc1)Nc1ncccc1O	-2.0	-10.3	-6.5	-3.9	4.7	-5.0
O=C(COC(=O)c1cccc([N+](=O)[O-])c1)Nc1ccc(Cl)cn1	nt	-8.6	-2.3	nt	4.8	nt
COc1ccc(NC(=O)c2cnc(C)cn2)cc1-n1cnnn1	8.8	-69.0	-59.7*	-0.1	-0.5	3.1
CCOC(=O)c1ccc2nc(Nc3nc4ccc(F)cc4s3)sc2c1	3.8	-82.4	-80.0*	11.9	3.6	-1.9
Fc1ccc(Nc2ccc3ccccc3n2)c(F)c1	2.3	-22.2	-0.4	33.8*	-1.4	-5.8
CCOc1ccccc1-c1noc(CCCC(=O)NC2CCCCC2)n1	18.9	63.5*	19.8	4.8	10.1	-31.1
CCc1cc(=O)oc2cc(C)c(CN3CCCC(C)C3)c(O)c12 (centres undefined)	25.3	-6.1	0.0	4.1	61.0*	-23.0
O=C(Cc1ccccc1[N+](=O)[O-])NCc1ccc(Cl)cc1	4.3	25.7	16.2	2.0	-3.0	3.7
COC(=O)c1ccc2c(c1)C(C)(C)C(/C=C/c1ccc(O)cc1)=[N+]2C	-5.6	85.1*	79.7	2.9	4.8	-14.0
Nc1ccc(SCc2cccnc2)cc1	-4.1	5.9	0.9	-1.1	-1.3	0.4
O=C(CSc1nnc(CNc2ccc(F)cc2)n1Cc1ccco1)NC1CC1	6.0	-13.5	2.9	0.3	-2.6	-8.7
CC(=O)Nc1ccc(NC(=O)c2nc(S(=O)(=O)Cc3cccc(C)c3)ncc2Cl)cc1	-5.7	-40.3	?	1.9	1.5	-14.1
CC(C)CCn1c(N)c(S(=O)(=O)c2cccs2)c2nc3ccccc3nc21	8.4	104.5*	54.1	3.4	9.7	-9.5
COc1ccc(Cc2noc(CN3CCN(C4CCc5ccccc5C4)CC3)n2)cc1OC (centres undefined)	1.8	1.3	-1.0	-0.7	-6.0	2.4
COc1ccc(N2CCN(C(=O)c3ccc4c(c3)NC(=O)C(CSCc3c(F)cccc3Cl)N4)CC2)cc1 (centres undefined)	8.4	7.0	4.5	1.6	67.3*	-25.6
CCc1cc(=O)oc2c(CN3CCCC3)c(O)c(Cl)cc12	13.9	1.9	-2.5	-2.3	-1.6	-2.7
SMILES	NS3 helicase inh	HSF1 activator	HSF1 inhib	HSP90 refold inh	HCV core dimer	DNA FID counter
Cc1ccccc1S(=O)(=O)Nc1nc2ccccc2nc1N1CCc2ccccc2C1	9.9	71.2*	41.8	-3.3	8.9	-12.9
COc1ccc(-c2cc3ccc(O)cc3oc2=O)cc1	3.5	51.1*	25.8	1.2	-5.9	-8.7
CCOc1ccc(/C=C/C(=O)Oc2ccccc2)cc1	2.7	18.3	3.9	-4.0	7.4	-12.8
COc1cccc(NC(=O)COC(=O)c2ccccc2SCC(=O)N2CCCC2)c1	nt	0.9	4.5	nt	2.3	nt
CCSc1nc(CC)c2c(c1C#N)CCCC2	-1.2	2.4	-6.4	-0.2	-4.9	5.3
ONC(=Nc1ccc(Cl)cc1)c1ccc(Cl)cc1	-0.5	55.1*	29.5	-1.8	-2.0	1.2
CCOC(=O)c1nnn(CC(=O)N2N=C(c3ccccc3)CC2c2ccccc2)c1C(=O)OCC (centres undefined)	-0.9	22.5	-2.5	3.7	25.3	-10.2
O=C(O)c1ccc(COc2ccc(CO)cc2Cl)cc1	6.2	-20.9	-6.5	4.3	2.9	-0.5
COC(=O)C1=C(C)NC(=S)NC1c1ccc(-c2cccc(Cl)c2)o1 (centres undefined)	26.7	71.6*	44.2	-0.1	28.4	-20.2
O=[N+]([O-])c1ccc(/C=[N+](\[O-])[C@@H]2CCCC[C@@H]2/[N+]([O-])=C/c2ccc([N+](=O)[O-])o2)o1	24.5	70.7*	50.0	6.6	-5.3	-18.6
Cc1cc(C)c2nc(C(F)(F)F)c(C#N)c(N)c2c1	-1.3	-67.7	-62.0*	-3.1	5.4	1.5
CCOC(=O)c1cc(NC(=O)c2ccc(OC)cc2)c(=O)oc1-c1ccccc1	-6.4	2.1	7.6	-1.9	7.8	-7.2
CC(=O)Oc1ccc(/C=N/NC2=NS(=O)(=O)c3ccccc32)cc1	34.6	10.8	-3.5	0.5	-3.7	-8.9
CC(/C=C/c1ccco1)=N\NC(=O)COc1ccc(C)c(C)c1	16.2	77.5*	67.3	1.2	3.5	-16.1
Fc1ccc(C2CC(c3ccco3)=NN2c2ccccc2)cc1 (centres undefined)	3.9	-12.8	0.5	0.8	-2.2	-4.9
CC(C)C(OC(=O)Cn1nnc2ccccc21)C(=O)NC1CCCC1 (centres undefined)	-0.4	-2.5	2.0	3.6	3.4	-9.0
Nc1nnc(SCC(=O)c2ccc3c(c2)NC(=O)CO3)s1	3.7	-4.6	-2.4	1.8	7.5	0.2
Cc1ccc(S(=O)(=O)N2CCOCC2)cc1NC(=O)COC(=O)c1cccnc1Cl	18.1	53.6*	6.4	-0.5	2.2	-1.1
O=C(O)c1cc(OCc2ccccc2)cc(OCc2ccccc2)c1	19.4	-8.2	-4.0	-2.7	6.6	-14.7
CCNC(=O)COc1ccc(-c2ccccc2)cc1	-0.3	33.5	12.0	0.1	-0.9	-3.2
O=C(Cc1cccs1)N/N=C/C=C\c1ccco1	1.4	91.8*	64.4	0.6	5.0	-2.6
O=C(CCC(=O)N1CCN(Cc2ccc(F)cc2)CC1)Nc1nnc(C2CCCCC2)s1	-23.4	-4.8	-0.8	3.6	7.9	-31.4
CCc1ccc2c(c1)/C(=C/C(=O)c1cccs1)C(=O)N2	-5.2	-5.7	9.9	2.5	-1.3	7.2
O=C(CCCN1C(=O)c2cccc3cccc(c23)C1=O)Nc1ccon1	-3.7	112.6*	49.2	-2.6	2.7	-2.5
O=C(/C=C/c1cccc([N+](=O)[O-])c1)NC(=S)Nc1cccc(NC(=O)c2ccccc2Cl)c1	-1.1	60.5*	38.0	-6.2	22.4	-0.9
OCc1cn(-c2ccccc2)nc1-c1cc2ccccc2o1	-5.7	62.7*	32.5	3.9	3.1	-7.5
